Measured values taken from the EternaBench riboswitch data.

Tested on: MS2 coat protein
Test: apparent Kd, MS2 coat protein; higher = weaker binding; RNA-MaP array; FMN 200 µM where present
In short: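 Binding was read on Illumina sequencing-chip clusters where stalled E. coli RNA polymerase had transcribed each design. A titration of SNAP-549-labelled MS2 coat protein began at 0.7 or 1.5 nM and doubled to 3 µM, once without ligand and once with constant ligand, in 100 mM Tris-HCl pH 7.5, 80 mM KCl, 4 mM MgCl2, BSA, DTT, yeast tRNA and Tween-20. The apparent Kd is the median of filtered per-cluster binding-curve fits, based on green signal normalised to red-channel RNA signal and control-cluster median Fmax.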

[1] = designed as: OFF switch for flavin mononucleotide, no ligand
[2] = ligand present: flavin mononucleotide, designed as: OFF switch for flavin mononucleotide
[3] = designed as: ON switch for flavin mononucleotide, no ligand
[4] = ligand present: flavin mononucleotide, designed as: ON switch for flavin mononucleotide

Row | Sequence | apparent Kd [1] [nM] | apparent Kd [2] [nM] | apparent Kd [3] [nM] | apparent Kd [4] [nM]
1 | UGUCCAUAGCAGAAGGACAUAAAUACAUGACCAAACAUGAGGAUCACCCAUGUAGGAUAUGCUAUGGACUAAGAGCGAAAGCUC | 6.6 | 9.31 |  | 
2 | CGGCACCAAGGAUAUACAUGAGGAUCACCCAUGUUUUUUGGGCCCUAAAGAUCUACGUGUAGAAGGUGGGUCGA | 58.8 | 59.6 |  | 
3 | GUUAAACAUGAGGAUCACCCAUGUCAAUGUAGUCGAGGAUAUGGGCAGCUAUGAGGCGUACUAGAAGGCGAAGAGU |  |  | 361 | 178
4 | AAAUAGGAAGGAUAUACGGCGGGAUACUGGUUCCACGUGUUACAUGAGGAUCACCCAUGUAGAAGGUCUGGUUA | 24.7 | 55.4 |  | 
5 | AGUUUGUGAGGAUAUCCAAUAUAUGACAUGAGGAUCACCCAUGUUUCCACUCGUACCUCCGGAGAAGGCACUGCGU | 30.7 | 26.9 |  | 
6 | UCGAACGGAAACAAAGUCUUCGGACAUGAGGAUCACCCAUGUAAGGAUAUGCCUACUAAAAGUAGGCAGAAGGUACGCGUUCGA | 22.1 | 51.1 |  | 
7 | CGUCCACAUGAGGAUCACCCAUGUCAGGAUAUACAAAUGCCAGGUCGCGGGCCAGGCGGUAGAAGGGACGUGGC | 23.1 | 18.6 |  | 
8 | UGACGGAGCUGAGGAUAUACAUGAGGAUCACCCAUGUAAGAUCUCCAGGAAACUGGAGAUCAAAAGUAGAAGGCAGCUCCGUCA | 15.4 | 23.4 |  | 
9 | GGUACUCAAAGAGUACGGAGUCGAACAUGAGGAUCACCCAUGUAGGAUAUGCUAUUCUUGAAGUUGCAGAAGGACAUGUGCAGC | 10.9 | 11.1 |  | 
10 | UCGCUGCGAGGAUAUACGUGCGCGCGCUCGCGUUCGCGCGUACAUGAGGAUCACCCAUGUAGAAGGCGCGCUGC | 13.5 | 13.2 |  | 
11 | GGUCCAUUAUGAGGAUAUGGCACCUUAUUGGUGCCAGAAGGCAUGUCUUCACAUGAGGAUCACCCAUGUUAAAUAAAUUGGACC |  |  | 16.3 | 17.7
12 | GAAGCGCUUGACAUGAGGAUCACCCAUGUUAGAUUGUUAUGUCAGGAUAUAGUCUAGAAACUAGACUAGAAGGGAUAUGCUUCU |  |  | 300 | 43.1
13 | UCAAGUAUGUAGGAUAUCGAUGUCCUCGGACAUCGAGAAGGACGUACAUGAGGAUCACCCAUGUAACUUGCAUG | 63.8 | 84.9 |  | 
14 | GUGCAAUGAGGAUAUACGUAGGUGAAAAUCUGUGUGCUCCUACAUGAGGAUCACCCAUGUAGAAGGCAUGUCAC | 17.1 | 28.2 |  | 
15 | AAAAAGGUAGGAUAUACGAAAAAAAAGGGUAGAAAAAAAACACAUGAGGAUCACCCAUGUAGAAGGACCAAAAA | 27.4 | 63 |  | 
16 | UUCGUGUAAGGAUAUACGACCCAUCCCAUUGGGAUGGACACGUAGAAGGUACAUGAGGAUCACCCAUGUGCUCC | 27.3 | 135 |  | 
17 | UAAUUAAGUGUGAGGAUAUGCUGGUCCUUGGAUCAGCAGAAGGCACAUGAGGAUCACCCAUGUAAUAUAUUUAU | 97.4 | 493 |  | 
18 | CUGUUCCGUGUAGGAUAUGCAUAUUCCCAUUAUGCAGAAGGACAUGAGGAUCACCCAUGUAUGUUAUUAUCAUGUGUUACAUGC | 44.4 | 453 |  | 
19 | GGACUUCCUGAGGAUAUUGUAUCACCUGAUUGAUAAGAAGGCAGAACAUGAGGAUCACCCAUGUGGGUACUCGG | 136 | 125 |  | 

Row | Sequence | apparent Kd [1] [nM] | apparent Kd [2] [nM] | apparent Kd [3] [nM] | apparent Kd [4] [nM]
20 | GCGUUACAUGAGGAUCACCCAUGUGAGGAUAUGGUGCGGUAGUGUCCUGUCGCGUACUCCAGAAGGCGCGGGUG | 137 | 240 |  | 
21 | AGAUAACACCAGAAGGACAUGAGGAUCACCCAUGUAGGAUAUGGGCAUCACUCGAGAAAGAAACGACCAAAUGGACACGCGGUC |  |  | 80.1 | 9.46
22 | AGCGGAGACAUGAGGAUCACCCAUGUCAGUGCCGGCGAUACCAGAAGGCCCGGCGGGCCUCGCCGGGAGGAUAUGGGUUCAACA |  |  | 13.1 | 8.39
23 | GCGACGAAAGUCGAACGAUGUAGCAGAAGGACAUGAGGAUCACCCAUGUCAGCUGUAACAGCCAUGUAGGAUAUGCUACAUCGG | 4.09 | 5.27 |  | 
24 | GCAGACUUGCUGAAGGUGUUCCACAUGAGGAUCACCCAUGUCAAGGAUAUAACGCGUCCGGCCCGUUAGAAGGUGACAGUUUGC | 368 | 229 |  | 
25 | CAGUGCAAUGUAGGAUAUGCUCAGGAAUACUGAGCAGAAGGACAUGAGGAUCACCCAUGUCAAAUGAAAGAUAAUAAAGCACUG | 14.6 | 18.9 |  | 
26 | AAAAGACAUGAGGAUCACCCAUGUCAGGAUAUCUAUAUUCAAGGGUCGGAGGGAAUACAGAGAAGGGAUGAGGG | 21.8 | 24.8 |  | 
27 | CAGUACUGAGGAUAUACAUGAGGAUCACCCAUGUGUUCCAGCUAGGAAACUAGCAUAAGUAGAAGGCAGUACUG | 21.2 | 354 |  | 
28 | UUAUAUUUACAAGGAUAUCAAUUAUUUAUACUUCCUACAUGAGGAUCACCCAUGUUUUUAUAUUUUGAGAAGGUGUAAUGUCGG |  |  | 38.5 | 33.7
29 | CCGCAAAUGCAGGAUAUCGUAUCGGAUACGAUACGAGAAGGGCGUACAUGAGGAUCACCCAUGUGUCCUAGCGG | 16.4 | 23.3 |  | 
30 | AACUACUCUGUGAGGAUAUGCGAUCGUUGAUCAAAGCAGAAGGCACAUGAGGAUCACCCAUGUUCCUACGAGGG | 29.3 | 73.1 |  | 
31 | GAAUUAAAGAUCCAAUUUUACAACAUGAGGAUCACCCAUGUGCAGGAUAUCGUGUGUUUUAUAUUCGAGAAGGGCAAAUACAUU | 100 | 187 |  | 
32 | AACUAGCUAGGAUAUACAUGAGGAUCACCCAUGUAAAAAAAAAAAAAAAGAUCAAAAUGUAGAAGGAGCUAGUA | 106 | 132 |  | 
33 | GGUGAAGCAGGAUAUGUAUCGAUAUACAUGAGGAUCACCCAUGUCAUGUUCGAAUCGCAUAUAGAAGGGCUUCACC | 13.4 | 16.7 |  | 
34 | UUUUAACAUGAGGAUCACCCAUGUGAGGAUAUCGUUAUUUUUAUUAAUAUUAAUAAAACGAGAAGGCACAUUUU | 104 | 114 |  | 
35 | CUGGUGUGAGGAUAUCAGGACACGUAAGCGGGCGUGUCAAAUGAGAAGGCACAUGAGGAUCACCCAUGUGGGAC | 34 | 214 |  | 
36 | GAAGUUGGUAGGCCCUCGGAACAUGAGGAUCACCCAUGUAAGGAGGAUAUGCCCGGUACCCGCUGGCAGAAGGCCUUAUAAGAA | 11.1 | 68.8 |  | 
37 | AGCUACACCCAGAAGGACAUGAGGAUCACCCAUGUAGGAUAUGGGAGACACAGUCCCAUGUAGAGAAAUUACGCUAGUGUAGCG |  |  | 102 | 46.5
38 | AUGGUGGUAGGAUAUACAACUACUUGAUCGCGUUUCAUGGAACAUGAGGAUCACCCAUGUAGAAGGGCCCGAGG | 794 | 552 |  | 

Row | Sequence | apparent Kd [1] [nM] | apparent Kd [2] [nM] | apparent Kd [3] [nM] | apparent Kd [4] [nM]
39 | CCAUAAUUGAUCCAAUUUUACAACAUGAGGAUCACCCAUGUGCAGGAUAUCGUGAAAGUUAAAUACGAGAAGGGCAAGAACUGC | 560 | 356 |  | 
40 | UUCUUUGUUGUGAGGAUAUCGUAUUCUUUUUGUUACGAGAAGGCACAUGAGGAUCACCCAUGUUUCUUGAUGUU | 16.9 | 45.8 |  | 
41 | GGAACGAUCAUCAUUGAACAUGAGGAUCACCCAUGUACGAUGUAGGAUAUAUACCCGGUCAAGGUAUAGAAGGACAGGGUACAG | 18.6 | 55.4 |  | 
42 | AUGCUUCACACAGGAUAUACAUGAGGAUCACCCAUGUGUCCUACGUAGCUGACACGAGCUACGCGGUAGAAGGGUGUGAAGCAU | 18.6 | 93.7 |  | 
43 | CGAGUGUAAGGAUAUUCGGCACCAGAGAACGAUCUGGCGUAGAAGAAGGUACAUGAGGAUCACCCAUGUGGUUA | 158 | 41.7 |  | 
44 | CGAUGACACAGUCAUCCAAUACGAACAUGAGGAUCACCCAUGUAGGAUAUGCUACUCACAGAGUAGCAGAAGGACAUGUGCCUU | 41.4 | 182 |  | 
45 | AGAUAACACCAGAAGGACAUGAGGAUCACCCAUGUAGGAUAUGGGCAUCACUCGAGAAAGAAACGACCGAAAGGACACGCGGUC |  |  | 155 | 13
46 | GAAGAACAUGAGGAUCACCCAUGUGAUUCGCAUGUAGGAUAUGGGCACGCGCCCGCGUGUCUAGAAGGACAGGCUA |  |  | 69.3 | 109
47 | AAGUCGAGCGUGAGGAUAUCGACCGGACGACCCAUCGAGAAGGCACAUGAGGAUCACCCAUGUGAUUCAGCUCA | 16.9 | 25.9 |  | 
48 | CAUUAAUUCAUUAUAGUUAUUAUACAGGAUAUGUUACAUGAGGAUCACCCAUGUAUUCAUGGUAAACAGAAGGGUAAUACUCGU | 49.3 | 45.9 |  | 
49 | GCGGUCAACGUAGGAUAUCUUCAGCCACAGCGCAUUGCUGUACAUGAGGAUCACCCAUGUCCUGGAGAGAAGGACGGACGGCAG |  |  | 123 | 34.2
50 | AAAAACGGAGGAUAUACAAAUUAAGGAAGAAAACACGAAAAACAUGAGGAUCACCCAUGUAGAAGGCCGGAAAA | 22.6 | 28.2 |  | 
51 | UGCUGUGUCAGAGGAUAUACGUCAAUAAUCCAUUGCAAAUAGCGAUGGACAUGAGGAUCACCCAUGUAGAAGGCUGUCACAGCA | 58.3 | 242 |  | 
52 | AUUUUAAUAUAGGAUAUCGAUUUUAUUAUUUAACGAGAAGGAUAAACAUGAGGAUCACCCAUGUGGUAUCAUGG | 158 | 140 |  | 
53 | GGAUAGGACAGAGGAUAUACGUGCUAGAGAUACUUGCAAAAUUUCCUCACAUGAGGAUCACCCAUGUAGAAGGCUGUCCUAUCG | 56 | 489 |  | 
54 | GUAGAGUAAGGAUAUCGUGAAUAGGAUAGAAUGGUUAGAAACGAGAAGGUACAUGAGGAUCACCCAUGUAAUGU | 20.7 | 21.3 |  | 
55 | AGAUUACGAGGAUAUCGAUUUUAGUACAUGAGGAUCACCCAUGUUAUCCAGGUCUCGUUUCGAGAAGGCGUGAUUC | 303 | 132 |  | 
56 | CUACCUUAUGAGAAGGCGAUCAUGAAACAUGAUCGAGGAUAUCAUGUAAACAUGAGGAUCACCCAUGUAUGGGUAUUAUGGUAG |  |  | 331 | 40.4
